# Laboratory results published in ChEMBL document CHEMBL1134783, “N-Arylsulfonylindole derivatives as serotonin 5-HT(6) receptor ligands” (J Med Chem, 2001).
# How the values were obtained:
# [1] = target: T1, 5-hydroxytryptamine receptor 6 (Homo sapiens, UniProt P50406); assay: Binding affinity as displacement of [3H]5-HT binding to 5-hydroxytryptamine 6 receptor in HeLa cells.; format: cell-based
# In short: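 Human 5-HT6 stably expressed in HeLa cells; washed membranes in 50 mM Tris, 0.03% ascorbic acid, pH 7.6. Nonspecific binding defined with 10 µM 5-HT. Filtration and scintillation counting; one-site fit gave IC50, converted to Ki by Cheng-Prusoff. Geometric mean of ≥3 experiments, each in duplicate.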
# [2] = target: D(3) dopamine receptor (Homo sapiens, UniProt P35462); assay: Binding affinity against dopamine receptor D3 in HEK 293 cells using [3H]spiperone radioligand; format: cell-based, HEK293
# Chain of D(3) dopamine receptor (P35462 whole entry): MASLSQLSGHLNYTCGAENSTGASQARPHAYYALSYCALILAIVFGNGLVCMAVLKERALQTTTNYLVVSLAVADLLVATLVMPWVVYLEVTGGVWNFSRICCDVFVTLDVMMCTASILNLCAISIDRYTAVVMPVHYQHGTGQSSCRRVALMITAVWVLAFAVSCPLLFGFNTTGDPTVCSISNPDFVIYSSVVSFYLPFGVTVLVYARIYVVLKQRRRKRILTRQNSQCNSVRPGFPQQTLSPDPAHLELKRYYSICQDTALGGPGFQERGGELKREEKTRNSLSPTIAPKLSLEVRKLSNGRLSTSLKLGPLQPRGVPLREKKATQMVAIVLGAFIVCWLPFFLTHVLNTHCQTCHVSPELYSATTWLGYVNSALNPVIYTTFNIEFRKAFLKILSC
# [3] = target: 5-hydroxytryptamine receptor 1B (Homo sapiens, UniProt P28222); assay: Binding affinity against 5-hydroxytryptamine 1B receptor in CHO cells using [3H]5-HT as radioligand; format: cell-based
# Chain of 5-hydroxytryptamine receptor 1B (P28222 whole entry): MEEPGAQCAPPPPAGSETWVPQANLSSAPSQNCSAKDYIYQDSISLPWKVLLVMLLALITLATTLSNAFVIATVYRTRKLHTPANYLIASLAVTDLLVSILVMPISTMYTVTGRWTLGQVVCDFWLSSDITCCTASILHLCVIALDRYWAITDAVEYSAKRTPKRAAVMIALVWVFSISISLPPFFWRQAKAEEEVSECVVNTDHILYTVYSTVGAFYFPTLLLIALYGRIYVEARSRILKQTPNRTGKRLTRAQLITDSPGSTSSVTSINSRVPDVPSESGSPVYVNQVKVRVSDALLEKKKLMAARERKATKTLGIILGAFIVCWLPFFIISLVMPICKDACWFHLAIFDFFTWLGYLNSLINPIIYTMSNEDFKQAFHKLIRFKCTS
# [4] = target: T2, 5-hydroxytryptamine receptor 1F (Homo sapiens, UniProt P30939); assay: Binding affinity against 5-hydroxytryptamine 1F receptor in CHO cells using [3H]5-HT radioligand; format: cell-based
# T2 sequence (P30939 whole entry): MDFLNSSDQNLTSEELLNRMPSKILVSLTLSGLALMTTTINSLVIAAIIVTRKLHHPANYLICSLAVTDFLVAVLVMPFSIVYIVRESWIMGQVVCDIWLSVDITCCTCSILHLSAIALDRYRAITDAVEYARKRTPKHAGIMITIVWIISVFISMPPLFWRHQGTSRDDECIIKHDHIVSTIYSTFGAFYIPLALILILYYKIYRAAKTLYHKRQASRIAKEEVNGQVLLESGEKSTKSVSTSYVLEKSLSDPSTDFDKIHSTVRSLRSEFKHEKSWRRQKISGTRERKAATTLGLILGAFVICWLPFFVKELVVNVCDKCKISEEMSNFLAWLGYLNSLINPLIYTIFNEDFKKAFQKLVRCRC
# [5] = target: 5-hydroxytryptamine receptor 5A (Rattus norvegicus, UniProt P35364); assay: Binding affinity against 5-hydroxytryptamine 5A receptor in HEK 293 cells was determined using [3H]LSD as radioligand; format: cell-based, HEK293
# Chain of 5-hydroxytryptamine receptor 5A (P35364 whole entry): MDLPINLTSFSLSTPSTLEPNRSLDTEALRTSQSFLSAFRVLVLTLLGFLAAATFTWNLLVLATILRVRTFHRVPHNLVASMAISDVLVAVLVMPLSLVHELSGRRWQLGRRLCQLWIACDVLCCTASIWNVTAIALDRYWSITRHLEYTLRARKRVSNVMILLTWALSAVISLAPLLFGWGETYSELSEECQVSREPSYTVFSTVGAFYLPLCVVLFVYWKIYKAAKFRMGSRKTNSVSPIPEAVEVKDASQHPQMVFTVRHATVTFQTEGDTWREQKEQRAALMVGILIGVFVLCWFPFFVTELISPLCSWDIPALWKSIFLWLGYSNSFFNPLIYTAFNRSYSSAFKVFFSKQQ
# [6] = target: 5-hydroxytryptamine receptor 1D (Homo sapiens, UniProt P28221); assay: Binding affinity against 5-hydroxytryptamine 1D receptor in CHO cells using [3H]5-HT as radioligand; format: cell-based
# Chain of 5-hydroxytryptamine receptor 1D (P28221 whole entry): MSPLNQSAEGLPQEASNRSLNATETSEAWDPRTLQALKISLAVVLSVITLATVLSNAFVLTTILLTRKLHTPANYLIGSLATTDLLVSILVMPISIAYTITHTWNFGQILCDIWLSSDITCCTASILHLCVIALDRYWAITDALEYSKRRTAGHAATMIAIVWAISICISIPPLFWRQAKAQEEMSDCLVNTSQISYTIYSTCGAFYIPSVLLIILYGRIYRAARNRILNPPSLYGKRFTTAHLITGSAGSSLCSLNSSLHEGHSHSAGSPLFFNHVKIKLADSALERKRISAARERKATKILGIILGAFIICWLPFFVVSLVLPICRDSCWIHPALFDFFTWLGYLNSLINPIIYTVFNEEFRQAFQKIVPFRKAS
# [7] = target: D(2) dopamine receptor (Homo sapiens, UniProt P14416); assay: Binding affinity against dopamine receptor D2 using [3H]spiperone radioligand in CHO cells; format: cell-based
# Chain of D(2) dopamine receptor (P14416 whole entry): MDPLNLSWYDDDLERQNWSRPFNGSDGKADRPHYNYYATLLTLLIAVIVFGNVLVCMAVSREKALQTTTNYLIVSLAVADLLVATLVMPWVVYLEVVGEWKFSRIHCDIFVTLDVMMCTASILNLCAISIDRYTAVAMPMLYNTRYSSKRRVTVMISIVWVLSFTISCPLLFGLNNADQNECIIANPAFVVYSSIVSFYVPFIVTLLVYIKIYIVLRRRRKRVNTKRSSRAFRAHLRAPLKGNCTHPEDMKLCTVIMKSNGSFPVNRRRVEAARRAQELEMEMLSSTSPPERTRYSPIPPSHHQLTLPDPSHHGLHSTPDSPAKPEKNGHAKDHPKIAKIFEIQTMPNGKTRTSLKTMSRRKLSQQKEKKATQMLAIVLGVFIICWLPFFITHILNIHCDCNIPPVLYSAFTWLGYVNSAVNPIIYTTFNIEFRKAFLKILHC
# [8] = target: T3, D(4) dopamine receptor (Homo sapiens, UniProt P21917); assay: Binding affinity against dopamine receptor D4 cloned in HEK 293 cells using [3H]spiperone radioligand; format: cell-based, HEK293
# T3 sequence (P21917 whole entry): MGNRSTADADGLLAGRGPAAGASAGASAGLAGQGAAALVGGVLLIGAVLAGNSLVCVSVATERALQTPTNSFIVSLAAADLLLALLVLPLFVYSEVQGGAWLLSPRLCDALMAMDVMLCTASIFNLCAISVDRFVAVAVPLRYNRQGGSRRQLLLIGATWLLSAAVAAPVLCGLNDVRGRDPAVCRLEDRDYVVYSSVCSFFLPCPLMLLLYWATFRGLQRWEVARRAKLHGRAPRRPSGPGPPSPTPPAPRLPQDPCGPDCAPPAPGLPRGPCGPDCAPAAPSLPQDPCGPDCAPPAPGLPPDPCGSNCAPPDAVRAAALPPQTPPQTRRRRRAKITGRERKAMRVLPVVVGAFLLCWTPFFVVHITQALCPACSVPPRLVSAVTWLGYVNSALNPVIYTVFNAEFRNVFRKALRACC
# [9] = target: 5-hydroxytryptamine receptor 7 (Homo sapiens, UniProt P34969); assay: Binding affinity for 5-hydroxytryptamine 7 receptor human cloned receptors in CHO cells using [3H]5-HT; format: cell-based
# Chain of 5-hydroxytryptamine receptor 7 (P34969 whole entry): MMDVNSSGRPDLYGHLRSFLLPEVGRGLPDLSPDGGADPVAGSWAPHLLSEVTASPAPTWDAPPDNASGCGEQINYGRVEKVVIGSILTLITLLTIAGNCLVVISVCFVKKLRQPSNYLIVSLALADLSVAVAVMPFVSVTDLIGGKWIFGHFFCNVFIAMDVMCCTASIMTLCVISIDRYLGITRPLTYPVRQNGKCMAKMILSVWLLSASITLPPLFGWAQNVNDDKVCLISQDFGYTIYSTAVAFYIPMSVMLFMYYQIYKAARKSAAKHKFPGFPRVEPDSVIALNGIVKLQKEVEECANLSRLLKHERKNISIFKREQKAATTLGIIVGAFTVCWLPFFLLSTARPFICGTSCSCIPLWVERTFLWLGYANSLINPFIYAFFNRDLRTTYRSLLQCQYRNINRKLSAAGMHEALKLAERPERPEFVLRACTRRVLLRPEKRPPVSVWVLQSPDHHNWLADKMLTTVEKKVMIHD
# [10] = target: 5-hydroxytryptamine receptor 2A (Rattus norvegicus, UniProt P14842); assay: Binding affinity for 5-hydroxytryptamine 2 receptor of rat cortical membrane using [3H]DOB radioligand
# Chain of 5-hydroxytryptamine receptor 2A (P14842 whole entry): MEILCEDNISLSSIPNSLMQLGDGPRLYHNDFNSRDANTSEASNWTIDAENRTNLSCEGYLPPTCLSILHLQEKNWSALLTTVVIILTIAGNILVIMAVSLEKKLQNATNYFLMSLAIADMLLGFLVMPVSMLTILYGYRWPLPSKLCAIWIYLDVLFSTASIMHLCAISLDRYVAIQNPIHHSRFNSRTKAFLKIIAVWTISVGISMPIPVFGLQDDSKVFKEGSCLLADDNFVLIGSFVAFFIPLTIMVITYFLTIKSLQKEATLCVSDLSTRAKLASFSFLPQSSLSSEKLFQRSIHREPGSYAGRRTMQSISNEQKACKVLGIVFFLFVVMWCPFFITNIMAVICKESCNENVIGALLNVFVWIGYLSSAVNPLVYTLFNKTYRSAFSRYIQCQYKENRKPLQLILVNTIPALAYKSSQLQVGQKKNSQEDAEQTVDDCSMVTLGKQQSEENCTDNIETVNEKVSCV
# [11] = target: T4, 5-hydroxytryptamine receptor 1A (Homo sapiens, UniProt P08908); assay: Binding affinity against 5-hydroxytryptamine 1A receptor in HeLa cells was determined using [3H]5-HT; format: cell-based
# T4 sequence (P08908 whole entry): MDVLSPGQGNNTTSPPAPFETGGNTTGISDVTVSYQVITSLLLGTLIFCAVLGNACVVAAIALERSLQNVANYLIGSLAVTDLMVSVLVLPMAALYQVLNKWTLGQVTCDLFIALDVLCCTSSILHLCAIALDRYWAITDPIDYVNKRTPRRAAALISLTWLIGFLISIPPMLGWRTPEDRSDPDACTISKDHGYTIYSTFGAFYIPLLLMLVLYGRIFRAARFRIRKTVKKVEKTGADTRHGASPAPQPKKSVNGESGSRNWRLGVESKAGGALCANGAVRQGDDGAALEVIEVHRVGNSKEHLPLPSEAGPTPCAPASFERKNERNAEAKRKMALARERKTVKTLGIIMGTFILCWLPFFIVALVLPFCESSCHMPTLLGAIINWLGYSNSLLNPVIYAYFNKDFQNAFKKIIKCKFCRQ
# [12] = target: T2, 5-hydroxytryptamine receptor 1F; assay: Binding affinity against 5-hydroxytryptamine 1F receptor in CHO using [3H]5-HT radioligand
# [13] = target: T1, 5-hydroxytryptamine receptor 6; assay: Binding affinity as displacement of [3H]5-HT binding to 5-hydroxytryptamine 6 receptor in HeLa cells; format: cell-based
# In short: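 Membranes from HeLa cells stably expressing cloned human 5-HT6 receptor, in 50 mM Tris with 0.03% ascorbic acid, pH 7.6. […] Nonspecific binding defined by 10 µM 5-HT. Filtration, then scintillation counting. One-site fit gave IC50, converted to Ki by Cheng-Prusoff. Geometric mean of ≥3 independent duplicate runs.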
# T1 sequence (P50406 whole entry): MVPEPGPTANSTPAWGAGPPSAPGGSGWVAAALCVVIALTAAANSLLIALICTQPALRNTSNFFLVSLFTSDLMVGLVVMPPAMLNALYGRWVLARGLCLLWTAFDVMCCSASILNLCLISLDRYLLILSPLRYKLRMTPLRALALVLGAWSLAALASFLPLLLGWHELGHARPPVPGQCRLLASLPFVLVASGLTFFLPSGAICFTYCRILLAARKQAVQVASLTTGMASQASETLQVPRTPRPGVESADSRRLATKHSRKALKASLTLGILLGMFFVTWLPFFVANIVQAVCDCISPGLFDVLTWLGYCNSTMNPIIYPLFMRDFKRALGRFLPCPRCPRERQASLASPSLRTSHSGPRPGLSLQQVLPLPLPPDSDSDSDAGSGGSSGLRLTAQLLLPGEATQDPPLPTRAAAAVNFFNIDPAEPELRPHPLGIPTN
structure (smiles),measurement,setting,value
CN(C)CCc1cn(S(=O)(=O)c2ccccc2)c2ccc(O)cc12,Ki,[1],0.019 µM
CN(C)CCc1cccc2[nH]c(C(=O)c3ccccc3)cc12,Ki,[1],0.26 µM
COc1ccc2c(c1)C(CCN(C)C)CN2S(=O)(=O)c1ccccc1 (stereo not given),Ki,[1],0.063 µM
NCCc1cccc2c1ccn2S(=O)(=O)c1ccccc1,Ki,[2],0.94 µM
same,Ki,[1],0.0024 µM
same,Ki,[3],0.0065 µM
same,Ki,[4],0.047 µM
same,Ki,[5],1.2 µM
same,Ki,[6],0.0045 µM
same,Ki,[7],> 1.7 µM
same,Ki,[8],> 3.2 µM
same,Ki,[9],0.029 µM
same,Ki,[10],0.0048 µM
same,Ki,[11],0.14 µM
CN(C)CCc1cccc2c1cc(C(=O)c1ccccc1)n2S(=O)(=O)c1ccccc1,Ki,[2],0.066 µM
same,Ki,[1],0.003 µM
same,Ki,[3],0.19 µM
same,Ki,[4],0.57 µM
same,Ki,[5],1.6 µM
same,Ki,[6],0.098 µM
same,Ki,[7],0.75 µM
same,Ki,[8],> 3.2 µM
same,Ki,[9],1.3 µM
same,Ki,[10],0.0066 µM
same,Ki,[11],0.48 µM
COc1ccc2c(c1)c(CCN(C)C)c(C)n2S(=O)(=O)c1ccccc1,Ki,[1],0.012 µM
CN(C)CCc1cn(C(=O)OC(C)(C)C)c2ccc(O)cc12,Ki,[1],0.37 µM
CN(C)CCc1cn(S(=O)(=O)c2ccccc2)c2ccc(C#N)cc12,Ki,[1],0.033 µM
CN(C)CCc1cn(S(C)(=O)=O)c2ccccc12,Ki,[1],0.62 µM
Cc1ccc(S(=O)(=O)n2cc3c4c(cccc42)[C@H](O)[C@@H](N(C)C)C3)cc1,Ki,[2],3.7 µM
same,Ki,[1],0.0072 µM
same,Ki,[3],3.1 µM
same,Ki,[5],> 6.4 µM
same,Ki,[6],3.9 µM
same,Ki,[7],> 1.7 µM
same,Ki,[8],> 3.2 µM
same,Ki,[9],> 5.8 µM
same,Ki,[10],0.32 µM
same,Ki,[11],> 5.6 µM
COc1ccc2c(c1)c(CCN(C)C)cn2S(=O)(=O)c1cccc(Cl)c1,Ki,[1],0.0079 µM
COc1ccc2c(c1)c(CCN(C)C)cn2S(=O)(=O)c1ccc(C)cc1,Ki,[1],0.045 µM
COc1ccc2c(c1)c(CCN(C)C)cn2S(=O)(=O)c1ccccc1Cl,Ki,[1],0.011 µM
CN(C)CCc1cn(C(=O)c2ccccc2)c2ccc(O)cc12,Ki,[12],0.029 µM
same,Ki,[2],> 3.5 µM
same,Ki,[1],0.054 µM
same,Ki,[3],0.42 µM
same,Ki,[5],4.5 µM
same,Ki,[6],0.18 µM
same,Ki,[7],> 2.2 µM
same,Ki,[8],> 3.9 µM
same,Ki,[9],1.6 µM
same,Ki,[10],0.2 µM
same,Ki,[11],0.62 µM
CCOC(=O)c1[nH]c2ccccc2c1CCN(C)C,Ki,[2],0.11 µM
same,Ki,[1],0.02 µM
same,Ki,[3],0.91 µM
same,Ki,[4],2 µM
same,Ki,[6],0.33 µM
same,Ki,[7],0.059 µM
same,Ki,[8],1.6 µM
same,Ki,[9],0.51 µM
same,Ki,[10],0.13 µM
same,Ki,[11],1.8 µM
COc1cccc(Cc2noc(-c3[nH]c4ccccc4c3CCN(C)C)n2)c1,Ki,[1],0.0013 µM
CO[C@H]1c2cccc3c2c(cn3S(=O)(=O)c2ccc(C)cc2)C[C@@H]1N(C)C,Ki,[1],0.13 µM
COc1ccc2c(c1)c(CCN)cn2S(=O)(=O)c1ccccc1,Ki,[1],0.04 µM
COc1ccc2c(c1)c(CCN(C)C)cn2S(=O)(=O)c1cccs1,Ki,[1],0.0083 µM
COc1ccc2c(c1)c(CCN1CCOCC1)cn2S(=O)(=O)c1ccccc1,Ki,[1],1.7 µM
CN(C)CCc1cn(S(=O)(=O)c2ccccc2)c2ccc(OCc3ccccc3)cc12,Ki,[1],0.32 µM
COc1ccc2[nH]c(C)c(CCN(C)C)c2c1,Ki,[1],0.089 µM
COc1ccc2c(c1)c(CCN(C)C)cn2S(=O)(=O)c1ccc(Cl)cc1,Ki,[1],0.017 µM
COc1ccc2c(c1)c(CCN(C)C)cn2S(=O)(=O)c1ccc2ccccc2c1,Ki,[1],0.0098 µM
COc1ccc2c(c1)c(CCN(C)C)cn2S(=O)(=O)c1ccccc1,Ki,[2],0.08 µM
same,Ki,[3],2.2 µM
same,Ki,[4],2.5 µM
same,Ki,[5],> 5 µM
same,Ki,[6],0.72 µM
same,Ki,[7],0.21 µM
same,Ki,[8],> 3.2 µM
same,Ki,[9],1.9 µM
same,Ki,[10],0.065 µM
COc1ccc(S(=O)(=O)n2cc(CCN(C)C)c3cc(OC)ccc32)cc1,Ki,[1],0.026 µM
CN(C)CCc1cccc2c1ccn2S(=O)(=O)c1ccccc1,Ki,[2],0.3 µM
same,Ki,[1],0.0015 µM
same,Ki,[3],0.011 µM
same,Ki,[4],0.0039 µM
same,Ki,[5],3.4 µM
same,Ki,[6],0.0093 µM
same,Ki,[7],1.6 µM
same,Ki,[8],> 3.2 µM
same,Ki,[9],0.46 µM
same,Ki,[10],0.018 µM
same,Ki,[11],0.17 µM
CN(C)CCc1cn(S(=O)(=O)c2ccccc2)c2ccccc12,Ki,[2],0.023 µM
same,Ki,[1],0.0029 µM
same,Ki,[3],2.3 µM
same,Ki,[4],0.77 µM
same,Ki,[5],4 µM
same,Ki,[6],0.51 µM
same,Ki,[7],0.062 µM
same,Ki,[8],> 3.2 µM
same,Ki,[9],3.7 µM
same,Ki,[10],0.084 µM
same,Ki,[11],0.52 µM
CN(C)CCCc1cccc2c1ccn2S(=O)(=O)c1ccccc1,Ki,[13],0.0079 µM
